Assay results reported in ChEMBL document CHEMBL4402601, “Discovery of a Silicon-Containing Pan-Genotype Hepatitis C Virus NS5A Inhibitor” (J Med Chem, 2020).
Blank lines part the entries; values can stand above or below the compound they belong to.

Experiments:
[1] = Drug distribution in mouse liver at 10 mg/kg, po incubated for 24 hrs by UPLC-MS/MS analysis; type: ADME, organism-based; conditions: read-out: Drug uptake
Outline: (§1)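 Oral dosing in mice and rats; compound measured in plasma and liver by UPLC-MS/MS at each time point, n = 3 (mean ± SD). LPR is mean liver concentration divided by mean plasma concentration.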

[2] = Drug distribution in mouse plasma at 10 mg/kg, po incubated for 3 hrs by UPLC-MS/MS analysis; type: ADME, organism-based; outline: as §1
[3] = Drug distribution in mouse liver at 10 mg/kg, po incubated for 3 hrs by UPLC-MS/MS analysis; type: ADME, organism-based; conditions: read-out: Drug uptake; outline: as §1
[4] = Ratio of drug distribution in mouse liver to drug distribution in mouse plasma measured after 0.5 hrs by UPLC-MS/MS analysis; type: ADME, cell-free; outline: as §1
[5] = Ratio of drug distribution in rat liver to drug distribution in rat plasma measured after 3 hrs by UPLC-MS/MS analysis; type: ADME, cell-free; outline: as §1
[6] = Drug distribution in mouse plasma at 10 mg/kg, po incubated for 0.5 hrs by UPLC-MS/MS analysis; type: ADME, organism-based; outline: as §1
[7] = Drug distribution in rat liver at 10 mg/kg, po incubated for 0.5 hrs by UPLC-MS/MS analysis; type: ADME, organism-based; conditions: read-out: Drug uptake; outline: as §1
[8] = Ratio of drug distribution in rat liver to drug distribution in rat plasma measured after 0.5 hrs by UPLC-MS/MS analysis; type: ADME, cell-free; outline: as §1
[9] = Drug distribution in mouse liver at 10 mg/kg, po incubated for 0.5 hrs by UPLC-MS/MS analysis; type: ADME, organism-based; conditions: read-out: Drug uptake; outline: as §1
[10] = Drug distribution in rat plasma at 10 mg/kg, po incubated for 8 hrs by UPLC-MS/MS analysis; type: ADME, organism-based; outline: as §1
[11] = Drug distribution in rat plasma at 10 mg/kg, po incubated for 3 hrs by UPLC-MS/MS analysis; type: ADME, organism-based; outline: as §1
[12] = Drug distribution in mouse plasma at 10 mg/kg, po incubated for 24 hrs by UPLC-MS/MS analysis; type: ADME, organism-based; outline: as §1
[13] = Drug distribution in rat plasma at 10 mg/kg, po incubated for 0.5 hrs by UPLC-MS/MS analysis; type: ADME, organism-based; outline: as §1
[14] = Drug distribution in rat liver at 10 mg/kg, po incubated for 3 hrs by UPLC-MS/MS analysis; type: ADME, organism-based; conditions: read-out: Drug uptake; outline: as §1
[15] = Ratio of drug distribution in rat liver to drug distribution in rat plasma measured after 8 hrs by UPLC-MS/MS analysis; type: ADME, cell-free; outline: as §1
[16] = Ratio of drug distribution in mouse liver to drug distribution in mouse plasma measured after 3 hrs by UPLC-MS/MS analysis; type: ADME, cell-free; outline: as §1
[17] = Ratio of drug distribution in mouse liver to drug distribution in mouse plasma measured after 24 hrs by UPLC-MS/MS analysis; type: ADME, cell-free; outline: as §1
[18] = Drug distribution in rat liver at 10 mg/kg, po incubated for 8 hrs by UPLC-MS/MS analysis; type: ADME, organism-based; conditions: read-out: Drug uptake; outline: as §1
Hepatitis C virus [19] = assay: Antiviral activity against Hepatitis C virus subtype 3a subgenomic replicon expressing NS5A infected in human HuH7 cells assessed as reduction in viral replication incubated for 3 days by luciferase reporter gene assay; type: functional, organism-based, Hepacivirus hominis; conditions: Huh-7, 72 h
Outline: (§2)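 HCV replicon cell assay; inhibition of replication read as decrease in luciferase signal. Percent inhibition computed at each compound concentration; EC50 (pM) from nonlinear regression fit to a 4-parameter logistic equation. Values are means of triplicate wells, with each experiment run at least twice.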

Hepatitis C virus [20] = assay: Antiviral activity against Hepatitis C virus subtype 6a subgenomic replicon expressing NS5A infected in human HuH7 cells assessed as reduction in viral replication incubated for 3 days by luciferase reporter gene assay; type: functional, organism-based, Hepacivirus hominis; conditions: Huh-7, 72 h; outline: as §2
Hepatitis C virus [21] = assay: Antiviral activity against Hepatitis C virus subtype 1b Con1 subgenomic replicon expressing NS5A infected in human HuH7 cells assessed as reduction in viral replication incubated for 3 days by luciferase reporter gene assay; type: functional, organism-based, Hepacivirus hominis; conditions: subtype 1b Con1, Huh-7, 72 h; outline: as §2
Hepatitis C virus [22] = assay: Antiviral activity against Hepatitis C virus subtype 1a H77 subgenomic replicon expressing NS5A infected in human HuH7 cells assessed as reduction in viral replication incubated for 3 days by luciferase reporter gene assay; type: functional, organism-based, Hepacivirus hominis; conditions: subtype 1a H77, Huh-7, 72 h; outline: as §2
Hepatitis C virus [23] = assay: Potency index, ratio of EC50 of to EC50 of compound for antiviral activity against Hepatitis C virus subtype 6a subgenomic replicon expressing NS5A infected in human HuH7 cells assessed as reduction in viral replication incubated for 3 days by luciferase reporter gene assay; type: functional, Hepacivirus hominis
[24] = Metabolic stability in mouse liver microsomes assessed as compound remaining at 1 uM incubated for 60 mins by UPLC-MS/MS analysis; type: ADME, Microsome; conditions: read-out: Stability
Outline: (§3)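 Pooled mouse, rat or human liver microsomes (0.5 mg/mL) with 1 μM compound, 1 mM NADPH, 5 mM MgCl₂ and 100 mM potassium phosphate pH 7.4. Pre-incubated 5 min at 37 °C, started with NADPH, then run 60 min at 37 °C. Quenched with ice-cold acetonitrile containing internal standard; parent remaining measured by UPLC-MS/MS.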

[25] = Metabolic stability in rat liver microsomes assessed as compound remaining at 1 uM incubated for 60 mins by UPLC-MS/MS analysis; type: ADME, Microsome; conditions: read-out: Stability; outline: as §3
[26] = Metabolic stability in human liver microsomes assessed as compound remaining at 1 uM incubated for 60 mins by UPLC-MS/MS analysis; type: ADME, Microsome; conditions: read-out: Stability; outline: as §3

EC50 (Hepatitis C virus [19]): 8.8 pM | EC50 (Hepatitis C virus [20]): 182 pM | EC50 (Hepatitis C virus [21]): 0.4 pM | EC50 (Hepatitis C virus [22]): 0.8 pM
SMILES: COC(=O)N[C@H](C(=O)N1CCC[C@H]1C(=O)Nc1ccc([C@@H]2CC[C@@H](c3ccc(NC(=O)[C@@H]4CCCN4C(=O)[C@@H](NC(=O)OC)C(C)C)cc3)N2c2ccc(N3CC[Si](C)(C)CC3)c(F)c2)cc1)C(C)C

EC50 (Hepatitis C virus [19]): 51 pM | EC50 (Hepatitis C virus [20]): 831 pM | EC50 (Hepatitis C virus [21]): 0.5 pM | EC50 (Hepatitis C virus [22]): 0.8 pM
SMILES: COC(=O)N[C@H](C(=O)N1CCC[C@H]1C(=O)Nc1ccc([C@H]2CC[C@H](c3ccc(NC(=O)[C@@H]4CCCN4C(=O)[C@@H](NC(=O)OC)C(C)C)cc3)N2c2ccc(N3CC[Si](C)(C)CC3)c(F)c2)cc1)C(C)C

EC50 (Hepatitis C virus [19]): 11 pM | EC50 (Hepatitis C virus [20]): 88 pM | EC50 (Hepatitis C virus [21]): 0.4 pM | EC50 (Hepatitis C virus [22]): 0.9 pM
SMILES: COC(=O)N[C@H](C(=O)N1CCC[C@H]1C(=O)Nc1ccc([C@@H]2CC[C@@H](c3ccc(NC(=O)[C@@H]4CCCN4C(=O)[C@@H](NC(=O)OC)C(C)C)cc3)N2c2cc(F)c(N3CC[Si](C)(C)CC3)c(F)c2)cc1)C(C)C

EC50 (Hepatitis C virus [19]): 37 pM | EC50 (Hepatitis C virus [20]): 463 pM | EC50 (Hepatitis C virus [21]): 0.4 pM | EC50 (Hepatitis C virus [22]): 0.9 pM
SMILES: COC(=O)N[C@H](C(=O)N1CCC[C@H]1C(=O)Nc1ccc([C@H]2CC[C@H](c3ccc(NC(=O)[C@@H]4CCCN4C(=O)[C@@H](NC(=O)OC)C(C)C)cc3)N2c2cc(F)c(N3CC[Si](C)(C)CC3)c(F)c2)cc1)C(C)C

The remaining lines, values behind:

SMILES: COC(=O)N[C@H](C(=O)N1CCC[C@H]1c1nc2cc([C@@H]3CC[C@@H](c4cc5nc([C@@H]6CCCN6C(=O)[C@@H](NC(=O)OC)[C@@H](C)OC)[nH]c5cc4F)N3c3cc(F)c(N4CCC(c5ccc(F)cc5)CC4)c(F)c3)c(F)cc2[nH]1)[C@@H](C)OC
concentration at 24 h [1]: 69.6 ng/g | concentration at 3 h [2]: 1540 ng/mL | concentration at 3 h [3]: 193 ng/g | Kp at 0.5 h [4]: 0.43 | Kp at 3 h [5]: 1.1 | concentration at 0.5 h [6]: 414 ng/mL | concentration at 0.5 h [7]: 155 ng/g | Kp at 0.5 h [8]: 1.5 | concentration at 0.5 h [9]: 94 ng/g | concentration at 8 h [10]: 30.1 ng/mL | concentration at 3 h [11]: 96.4 ng/mL | concentration at 24 h [12]: 718 ng/mL | concentration at 0.5 h [13]: 103 ng/mL | concentration at 3 h [14]: 102 ng/g | Kp at 8 h [15]: 0.63 | Kp at 3 h [16]: 0.39 | Kp at 24 h [17]: 0.11 | concentration at 8 h [18]: 18.9 ng/g

SMILES: COC(=O)N[C@H](C(=O)N1CCC[C@H]1C(=O)Nc1ccc([C@@H]2CC[C@@H](c3ccc(NC(=O)[C@@H]4CCCN4C(=O)[C@@H](NC(=O)OC)[C@@H](C)OC)cc3)N2c2ccc([Si](C)(C)C)cc2)cc1)[C@@H](C)OC
EC50 (Hepatitis C virus [19]): 7 pM | EC50 (Hepatitis C virus [20]): 247 pM | EC50 (Hepatitis C virus [21]): 1.6 pM | EC50 (Hepatitis C virus [22]): 12 pM

SMILES: COC(=O)N[C@H](C(=O)N1CCC[C@H]1C(=O)Nc1ccc([C@H]2CC[C@H](c3ccc(NC(=O)[C@@H]4CCCN4C(=O)[C@@H](NC(=O)OC)[C@@H](C)OC)cc3)N2c2ccc(N3CC[Si](C)(C)CC3)c(F)c2)cc1)[C@@H](C)OC
EC50 (Hepatitis C virus [19]): 14 pM | EC50 (Hepatitis C virus [20]): 454 pM | EC50 (Hepatitis C virus [21]): 16 pM | EC50 (Hepatitis C virus [22]): 65 pM

SMILES: CC[Si](CC)(CC)c1ccc(N2[C@H](c3ccc(NC(=O)[C@@H]4CCCN4C(=O)[C@@H](NC(=O)OC)C(C)C)cc3)CC[C@H]2c2ccc(NC(=O)[C@@H]3CCCN3C(=O)[C@@H](NC(=O)OC)C(C)C)cc2)cc1
EC50 (Hepatitis C virus [19]): 5.8 pM | EC50 (Hepatitis C virus [20]): 817 pM | EC50 (Hepatitis C virus [21]): 2.8 pM | EC50 (Hepatitis C virus [22]): 11 pM

SMILES: COC(=O)N[C@H](C(=O)N1CCC[C@H]1C(=O)Nc1ccc([C@@H]2CC[C@@H](c3ccc(NC(=O)[C@@H]4CCCN4C(=O)[C@@H](NC(=O)OC)[C@@H](C)OC)cc3)N2c2ccc(N3CC[Si](C)(C)CC3)c(F)c2)cc1)[C@@H](C)OC
EC50 (Hepatitis C virus [19]): 6 pM | EC50 (Hepatitis C virus [20]): 242 pM | EC50 (Hepatitis C virus [21]): 2.9 pM | EC50 (Hepatitis C virus [22]): 12 pM

SMILES: COC(=O)N[C@H](C(=O)N1CCC[C@H]1C(=O)Nc1ccc([C@@H]2CC[C@@H](c3ccc(NC(=O)[C@@H]4CCCN4C(=O)[C@@H](NC(=O)OC)[C@@H](C)OC)cc3)N2c2ccc([Si](C)(C)C(C)(C)C)cc2)cc1)[C@@H](C)OC
EC50 (Hepatitis C virus [19]): 3 pM | EC50 (Hepatitis C virus [20]): 80 pM | EC50 (Hepatitis C virus [21]): 1.4 pM | Ratio EC50 (Hepatitis C virus [23]): 10 | EC50 (Hepatitis C virus [22]): 7.9 pM

SMILES: COC(=O)N[C@H](C(=O)N1CCC[C@H]1C(=O)Nc1ccc([C@H]2CC[C@H](c3ccc(NC(=O)[C@@H]4CCCN4C(=O)[C@@H](NC(=O)OC)[C@@H](C)OC)cc3)N2c2cc(F)c(N3CC[Si](C)(C)CC3)c(F)c2)cc1)[C@@H](C)OC
EC50 (Hepatitis C virus [19]): 4.8 pM | EC50 (Hepatitis C virus [20]): 114 pM | EC50 (Hepatitis C virus [21]): 1.7 pM | EC50 (Hepatitis C virus [22]): 12 pM

SMILES: CC[Si](CC)(CC)c1ccc(N2[C@H](c3ccc(NC(=O)[C@@H]4CCCN4C(=O)[C@@H](NC(=O)OC)[C@@H](C)OC)cc3)CC[C@H]2c2ccc(NC(=O)[C@@H]3CCCN3C(=O)[C@@H](NC(=O)OC)[C@@H](C)OC)cc2)cc1
EC50 (Hepatitis C virus [19]): 2 pM | EC50 (Hepatitis C virus [20]): 121 pM | EC50 (Hepatitis C virus [21]): 1 pM | Ratio EC50 (Hepatitis C virus [23]): 7 | EC50 (Hepatitis C virus [22]): 2.3 pM

SMILES: COC(=O)N[C@H](C(=O)N1CCC[C@H]1C(=O)Nc1ccc([C@@H]2CC[C@@H](c3ccc(NC(=O)[C@@H]4CCCN4C(=O)[C@@H](NC(=O)OC)C(C)C)cc3)N2c2ccc(C(C)(C)C)cc2)cc1)C(C)C [OMBITASVIR]
remaining at 1 h, 1 µM [24]: 63.5% | remaining at 1 h, 1 µM [25]: 73.5% | remaining at 1 h, 1 µM [26]: 82.5%
